Bioassay records: PubChem, several laboratories
Most compounds without a hit are left out; they make up all but 2.7% or so of the library.
MC4R antagonist: blocks human MC4R cAMP signaling. inhibition, % at 6.5 µM. MC4R-expressing cells, MTII-stimulated cAMP, LANCE TR-FRET. P32245. AID 540295. hit rate 0.48% among 360,000;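 active means inhibition above its plate's cutoff, the mean of tested wells on that plate plus 3 SD, cut at about 29% in these data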
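Assay system: U2OS-MC4R stable cell line; Also added: Melanotan II; Technique: Eu-cAMP/anti-cAMP TR-FRET, emission 671 nm; Times: 30-min compound, 1-h challenge, 1-h detection, room temperature.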
MC4R ag barr: activates human MC4R beta-arrestin recruitment; U2OS MC4R beta-arrestin complementation, luminescence; percent of melanotan II response, DMSO zero; hit rate 0.98% among 360,000; activation, % at 8.9 µM; P32245;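 active means activation above a per-plate cutoff, the mean activation of sample wells on that plate plus 3 SD, cut at about 8% in these data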
Hep lipid drop: hepatic lipid droplet formation modulation; AML12 mouse hepatocytes, oleate lipid droplets, BODIPY imaging; inhibition, % at 6.5 µM; hit rate 0.4% among 240,000;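 active means lipid droplet intensity inhibited by at least 50%, with more than 500 cells counted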
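Material: mouse AML12 hepatocyte cell line, fixed after treatment; Timing: compound with oleate, overnight; Technique: high-content imaging of BODIPY-stained droplets and DAPI nuclei; Probe or stimulus: oleate, 100 µM final; Dosing: compound at 6.5 µM only.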
NTR1 agonist: agonists of human neurotensin receptor NTR1; P30989; hit rate 0.17% among 330,000; activation, % at 20 µM; NTR1-U2OS beta-arrestin-GFP spot imaging, agonist mode; AID 493036;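 active means activation at or above 40% of the spot to cytoplasm intensity ratio, with at least 20 cells analyzed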
m5-HT2A agonist: agonists of mouse serotonin 5-HT2A receptor (HTR2A); hit rate 0.66% among 360,000; CHO-K1 mHTR2A beta-arrestin complementation, luminescence; percent of 30 µM serotonin response; P35363; activation, % at 7.6 µM;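 active means activation above a run cutoff, the mean activation of all tested compounds plus 3 SD, cut at about 14% in these data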
Target sequence (P35363 whole entry, looked up): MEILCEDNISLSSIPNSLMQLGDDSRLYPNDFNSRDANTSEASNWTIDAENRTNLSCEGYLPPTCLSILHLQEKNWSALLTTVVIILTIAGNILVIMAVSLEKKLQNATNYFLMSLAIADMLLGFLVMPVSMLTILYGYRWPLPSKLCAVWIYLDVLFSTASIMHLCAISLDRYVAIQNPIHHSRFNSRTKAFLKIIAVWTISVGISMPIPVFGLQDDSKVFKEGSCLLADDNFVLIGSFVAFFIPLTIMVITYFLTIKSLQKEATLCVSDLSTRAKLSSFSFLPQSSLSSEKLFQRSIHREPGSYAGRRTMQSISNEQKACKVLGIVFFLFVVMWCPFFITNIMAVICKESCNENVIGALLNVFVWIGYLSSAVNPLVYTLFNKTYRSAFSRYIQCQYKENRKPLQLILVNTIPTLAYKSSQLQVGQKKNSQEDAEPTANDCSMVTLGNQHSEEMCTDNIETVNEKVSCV
PREPL inh: human PREPL enzyme inhibition; inhibition, % at 5.96 µM; recombinant PREPL, fluorescence polarization activity-based probe; hit rate 0.68% among 320,000; in the data active means inhibition above about 43%
Hits are given with their value; - = inactive; . = no result given.

SMILES	MC4R antagonist	MC4R ag barr	Hep lipid drop	NTR1 agonist	m5-HT2A agonist	PREPL inh
O=[N+]([O-])c1cc(Cl)ccc1Sc1cccc2cccnc12	-	8.8	-	-	-	-
CC(=O)c1cccc(CN2CCCC(CCC(=O)NCc3ccc(F)c(F)c3)C2)c1 (configuration not stated)	-	-	-	-	-	-
COc1ccc(C(=O)CSc2nc(C(C)(C)C)nc3ccccc23)cc1	-	-	-	-	-	-
CCN1CCN(CCNC(=O)c2ccc(/C=C3/Sc4ccccc4N(Cc4ccccc4C)C3=O)cc2)CC1	-	8.9	-	.	-	.
Cc1ccc(NC(=O)C2Cc3ccccc3CN2C(=O)c2ccccc2)cc1Cl (configuration not stated)	-	-	-	-	-	-
COC(=O)/C(=C(/F)Sc1cc(C)c(O)c(C)c1)C(F)(F)F	-	-	-	-	16.0	-
COc1ccc(/C=C\C(=O)O[C@@H]2C(O)C(O[C@@H]3OC(C)[C@H](O[C@@H]4OCC(O[C@H]5O[C@H](CO)[C@@H](O)C(O)C5O)C(O)C4O)C(O)C3O)[C@H](OC(=O)[C@]34CCC(C)(C)C[C@@H]3C3=CCC5[C@@]6(C)CC(O)C(O[C@@H]7OC(CO)C(O)[C@H](O)[C@H]7O)[C@@](C)(C(=O)O)C6CC[C@@]5(C)[C@]3(CO)CC4)O[C@H]2C)cc1 (some centres not stated)	66.4	-	.	-	15.9	-
COc1ccc(C2=NOC(C(=O)Nc3c(C)n(C)n(-c4ccccc4)c3=O)C2)cc1 (configuration not stated)	-	-	.	-	-	-
C/C(=C\C(=O)c1ccc(Cl)s1)N(C)C	-	-	-	-	-	-
CN1CCN(CC(=O)N2CCn3c4c(c5cc(C6CCCCC6)ccc53)CCCC42)CC1 (configuration not stated)	-	27.4	-	-	-	-
CCCc1cc(=O)oc2c3c(cc(OCC(=O)N[C@@H](C)C(=O)O)c12)OC(C)(C)CC3	-	-	-	-	-	-
Cc1cc(C)c2nc(N(CCCN(C)C)C(=O)c3ccc4c(c3)OCCO4)sc2c1	-	8.4	.	-	-	-
CCOc1cc(Br)cc(/C=C2\SC(=Nc3ccccc3)NC2=O)c1O	-	10.2	-	-	-	-
CCOc1cc(/C=C(\C#N)c2[nH]nc(N)c2C#N)ccc1O	-	-	.	-	-	51.6
CC(C)(C)c1ccc(C(=S)N2CCN(c3ccccc3)CC2)cc1	-	9.0	-	-	-	-
COc1cc(N(Cc2ccccc2)Cc2ccccc2)c2ncn(C(C)C)c2c1	-	-	.	-	-	-
CN1CCC(=C2c3ccccc3C(O)c3ccccc32)CC1 (configuration not stated)	-	-	-	-	-	-
CC(C)CCNC(=O)NC(=O)CSc1nnc(-c2ccccc2Br)o1	-	8.4	-	-	-	-
CCC(C)[C@H](NC(=O)c1cc2cc(Cl)ccc2n1C)C(=O)N1CCC[C@H]1C(=O)O (some centres not stated)	-	-	.	-	-	-
COc1ccc(OC)c(NC(=O)c2cc3c(=O)n4ccccc4nc3n2C)c1	-	-	-	-	-	-
COc1nc(N)nc2nc[nH]c12	-	-	-	-	-	-
Cc1cc(-c2ccc([N+](=O)[O-])cc2)nc2ccccc12	-	-	-	-	-	-
O=C(NC1CCCCC1)C(c1ccco1)N(Cc1cccnc1)C(=O)C1COc2ccccc2O1 (configuration not stated)	-	-	-	-	-	-
CCc1cc(=O)oc2c(C)c(OCC(=O)NC3CC(C)(C)NC(C)(C)C3)ccc12	-	-	-	-	-	-
Cn1cc([N+](=O)[O-])c(C(=O)Nc2ccc(-c3nc4ccccc4o3)cc2)n1	-	13.3	-	-	-	-
SMILES	MC4R antagonist	MC4R ag barr	Hep lipid drop	NTR1 agonist	m5-HT2A agonist	PREPL inh
CCOc1ccc(C(=O)NC(=S)Nc2ccc(NC(=O)CC)cc2)cc1[N+](=O)[O-]	-	-	-	-	-	-
CCOC(=O)C1=C(C)c2ccccc2N(C(=O)OC)C1(C)C(=O)OCC (configuration not stated)	-	-	.	-	-	.
Cc1cccc(N(Cc2ccccc2)C(=O)CCl)c1	-	21.8	-	.	-	.
CC(C)(C)NC(=O)c1ccc2c(c1)N(CC(=O)N1CCCCC1)C(=O)C(C)(C)O2	-	-	-	-	-	-
CC(=O)c1ccc(N2CCN(C(=O)CNC(=O)c3ccc(Br)o3)CC2)cc1	-	-	.	.	-	.
CCC(=O)c1ccc(OCC(=O)OCC(=O)NCC2CCCCC2)cc1	-	-	.	-	-	-
O=C(Nc1cccc(-c2nc3cccnc3s2)c1)c1ccc(Cl)nc1	-	8.6	-	-	-	-
Cc1ccc(NC(=O)CCCc2nc3ccccc3c(=O)[nH]2)c(Cl)c1	-	-	.	-	-	-
CNC(=O)c1ccc(-c2sc3nc(N4CCOCC4)c4c(c3c2N)CC(C)(C)OC4)o1	-	-	.	-	-	-
CN(C)CCCN(C(=O)c1ccc2c(c1)CCCC2)c1nc2ccc(Cl)cc2s1	-	9.1	-	-	-	-
COc1ccc(C2Nc3ccccc3C(=O)N2c2ccc(F)cc2)cc1CSc1ccccn1 (configuration not stated)	-	33.0	-	-	-	-
CC1CCCCN1S(=O)(=O)c1ccc(C(=O)N(CCCN(C)C)c2nc3ccc(Br)cc3s2)cc1 (configuration not stated)	-	8.8	-	-	-	-
CCOc1ccc(NC(=O)COC(=O)c2ccc3c(c2)C(=O)N(CCc2ccccc2)C3=O)cc1	-	-	-	-	-	-
N#C/C(=C\c1ccc(N2CCOCC2)o1)C(=O)Nc1ccc(O)cc1	-	-	-	-	-	-
CCCCCCCCCCCCCCCC[n+]1ccc(C(N)=O)cc1	-	9.2	-	-	-	-
O=C(Nc1ccc2c(c1)CCC2)c1cnn2c1NC(c1ccco1)CC2C(F)(F)F (configuration not stated)	-	16.8	-	-	-	-
CC(C)(C)NC(=O)C1c2ccccc2OCC(=O)N1CCc1ccccc1 (configuration not stated)	.	.	.	.	-	.
COc1ccccc1C(=O)NC(=Nc1nc2ccccc2o1)NC(=O)c1ccccc1OC	-	-	-	40.5	-	-
O=C(NC(C(=O)c1ccccc1)c1ccccc1)c1ccccc1 (configuration not stated)	-	-	.	.	-	.
COCCn1c(C)cc(/C=C2\NC(=S)N(C)C2=O)c1C	-	-	-	-	-	-
CC(C)COc1cccc(-c2cc(C(=O)N/N=C/c3ccncc3)c3ccccc3n2)c1	-	9.6	-	-	-	.
O=C(c1ccccc1)c1cc2cc(Cl)ccc2[nH]1	-	8.3	-	-	-	-
Cc1ccc(Sc2c(C)nn(C(=O)c3cccc(S(=O)(=O)N4CCOCC4)c3)c2C)cc1	-	9.2	-	-	-	-
O=C(Nc1cc(C(F)(F)F)ccc1Cl)C1CCN(c2nnc(-n3cccc3)s2)CC1	-	8.6	-	.	-	.
